Laboratory results reported in ChEMBL document CHEMBL1811801, “Structural modifications of quinolone-3-carboxylic acids with anti-HIV activity” (Bioorg Med Chem, 2011).

Legend:
[1] = Cytotoxicity against human C8166 cells by MTT assay; assay type: cell-based
Summary of the method: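 Uninfected C8166 cells exposed to compound; viability read by MTT assay. CC50 is the concentration lowering normal uninfected cell viability by 50%. Values are means of at least two separate experiments.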

[2] = test system: Human immunodeficiency virus 1; test: Antiviral activity against HIV1 LAI 3B infected in human C8166 cells assessed as protection against virus-induced cytopathic effect by MTT assay; assay type: functional, organism-based; conditions: Human immunodeficiency virus 1, LAI 3B
Summary of the method: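 C8166 cells infected with wild-type HIV-1 (LAI strain IIIB); protection from viral cytopathogenicity read by MTT assay. EC50 is the concentration protecting cells against virus-induced cytopathogenicity by 50%. Values are means of at least two separate experiments.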

[3] = Selectivity index, ratio of CC50 for human C8166 cells to EC50 for HIV1 LAI 3B; assay type: toxicity, cell-based; conditions: read-out: Ratio CC50/EC50

Row | SMILES | CC50 [1] | EC50 [2] | selectivity ratio [3]
1 | CCCCn1cc(C(=O)O)c(=O)c2c(O)c(Cc3cccc(Cl)c3F)ccc21 | 19.9 µM | 8.09 µM | 2.47
2 | COc1cc2c(cc1Cc1cccc(Cl)c1F)c(=O)c(C(=O)O)cn2[C@H](CO)C(C)C [ELVITEGRAVIR] | 17.2 µM | 0.00021 µM | 81900
3 | CCCn1cc(C(=O)O)c(=O)c2c(O)c(Cc3cccc(Cl)c3F)ccc21 | 24.2 µM | 2.79 µM | 8.66
4 | CC(C)n1cc(C(=O)O)c(=O)c2c(O)c(Cc3cccc(Cl)c3F)ccc21 | 26.5 µM | 4.44 µM | 5.97
5 | O=C(O)c1cn(C2CC2)c2ccc(Cc3cccc(Cl)c3F)c(O)c2c1=O | 39.1 µM | 2.01 µM | 19.5
6 | CC(C)(C)n1cc(C(=O)O)c(=O)c2c(O)c(Cc3cccc(Cl)c3F)ccc21 | 400 µM | 4.53 µM | 88.3
7 | O=C(O)c1cn(C2CCCC2)c2ccc(Cc3cccc(Cl)c3F)c(O)c2c1=O | 12.4 µM | 3.87 µM | 3.21
8 | CC(C)[C@@H](CO)n1cc(C(=O)O)c(=O)c2c(O)c(Cc3cccc(Cl)c3F)ccc21 | 125 µM | 0.13 µM | 962
9 | CCC(C)n1cc(C(=O)O)c(=O)c2c(O)c(Cc3cccc(Cl)c3F)ccc21 (stereo unspecified) | 30.7 µM | 1.83 µM | 16.8
10 | O=C(O)c1cn(C2CCCCC2)c2ccc(Cc3cccc(Cl)c3F)c(O)c2c1=O | 17.4 µM | 2.81 µM | 6.18
11 | CC(C)Cn1cc(C(=O)O)c(=O)c2c(O)c(Cc3cccc(Cl)c3F)ccc21 | 19.5 µM | 3.47 µM | 5.63
12 | CCCCCn1cc(C(=O)O)c(=O)c2c(O)c(Cc3cccc(Cl)c3F)ccc21 | 39.9 µM | 23.5 µM | 1.7
